# RAM inhibit: inhibitors of the yeast RAM network, primary screen, dse1pr::URA3 reporter, 5-FOA selection; S. cerevisiae dse1pr::URA3 reporter, 5-FOA growth OD615, 2 d; analog-sensitive cbk1-as2 kinase mutant strain; inhibition, % at 50 µM; 190,000 compounds, 1.8% hits; AID 868, 2007;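 active = inhibition above a set limit, 3 SD over mean compound inhibition, cut at about 8.4% in these data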;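 also: 0% = DMSO-only wells with no growth and 100% = 10 µM 1-NA-PP1 full growth; inhibition rescues growth on 5-FOA so higher OD means more RAM inhibition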
# Yeast growth inh: growth inhibitors of yeast BB579 in restrictive medium, primary screen, yeast lifespan-shortening project, S. cerevisiae | inhibition, % at 10 µM | 140,000 compounds, 0.51% hits | OD615, 48 h;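 active = inhibition above a set limit, 3 SD over the mean compound inhibition, cut at about 44% in these data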
#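 Test system: Saccharomyces cerevisiae DeaD strain BB579, replicative lifespan model yeast | Buffer or medium: Restrictive CSMM-D medium | Doses: One dose, 10 µM compound with 0.25% DMSO | Incubation: 48 h exposure, 30 °C | Detection: Culture absorbance at 615 nm | Control set: Amphotericin B at 10 µg/mL as positive control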
# Efa HMGR inh: inhibitors of E. faecalis class II HMGR, primary screen, biochemical, Enterococcus faecalis; HMG-CoA reductase (Enterococcus faecalis, mvaE); purified E. faecalis HMGR, NADPH absorbance 340 nm kinetic; inhibition, % at 10 µM; 190,000 compounds, 0.41% hits;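 active = inhibition above a set limit, the median over all tested compounds plus 3 SD, cut at about 9.5% in these data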;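 also: enzyme runs in reverse so mevalonate oxidation gives rising NADPH absorbance; 0% = complete reaction with DMSO and 100% = background rate lacking mevalonate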
# Yeast lifespan up: compounds extending yeast replicative lifespan, primary screen, S. cerevisiae, OD615; S. cerevisiae growth with nicotinamide; deaD strain in restrictive glucose medium; inhibition of the nicotinamide effect, % at 10 µM; 130,000 compounds, 0.68% hits; AID 775, 2007;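 active = inhibition above a set limit, placed 3 SD over the median of all compounds, cut at about 26% in these data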;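 also: 0% = nicotinamide-treated wells and 100% = cells grown without nicotinamide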
#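 Assay system: engineered S. cerevisiae DeaD replicative-lifespan strain, galactose-grown log-phase cells; medium: restrictive CSMM-D dextrose medium; also added: nicotinamide, 1.5 mM, co-present with compound; schedule: 48 h compound exposure at 30 °C, humidified; detection: absorbance at 615 nm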
# Insulin prom inh: inhibitors of insulin promoter-driven GFP, primary screen, imaging, TRM-6 cells, eGFP reporter, cell count. reporter expression induced with tamoxifen. inhibition, % at 2 µM. 130,000 compounds, 0.9% hits. AID 1273, 2008;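 active = inhibition above the mean plus 3 SD, with well images judged a real hit on visual review, cut at about 60% in these data, passing the limit was not always enough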
# Active calls of the source: *; x = not tested or not shown. Compounds with a hit are over-represented: about 3.7% of the library has one in this group of screens.
SMILES,RAM inhibit,Yeast growth inh,Efa HMGR inh,Yeast lifespan up,Insulin prom inh
Cc1nc([N+](=O)[O-])c(Br)n1Cc1ccc(Cl)c(Cl)c1,0,x,-3,x,-20
O=C(N/N=C/C(Cl)=C/c1ccccc1)c1cnccn1,2,-22,14*,x,44
O=C(Nc1ccccc1)c1cccc(S(=O)(=O)N2CCCCC2)c1,1,-24,5,-10,-22
CCN(CC)CCNC(=O)C(=O)NCC1OCCN1C(=O)c1ccc2c(c1)OCO2 (stereo not given),0,-23,19*,3,19
COc1ccc(/C=C2/C(=O)N(Cc3ccccc3)N=C2C)cc1,1,-56,-2,27*,-10
O=C(OCC#CCSc1nc2ccccc2o1)c1cc2ccccc2o1,10*,-48,-1,x,56
CC(C)(CSc1nncn1N)NS(=O)(=O)c1ccc(Cl)cc1,0,-43,-1,-4,77*
CCC1CCCCN1C(=O)CCn1ccnc1 (stereo not given),-1,x,15*,x,x
COC(=O)C1=C(C)N(c2ccc(F)cc2)/C(=C/c2ccc(O)cc2)C1=O,8,x,-5,x,x
O=C(Cn1cncn1)NCc1cc(F)ccc1F,3,x,-7,x,x
Cc1cc(C=C2C(=O)c3ccccc3C2=O)c(C)n1-c1cccc(C(=O)O)c1,8.8*,x,3,x,-21
C=CCOc1ccc(Br)cc1CNC(C)(C)C,-1,x,22*,x,-13
COc1ccc(OC)c2[nH]c(=O)c(CCNC(=O)c3cc4ccccc4o3)cc12,2,-49,-12,-10,-50
COC(=O)c1ccc(C(NC(=O)OCc2ccccc2)/C(C)=C/[C@@H](C)C(=O)NCc2ccc(-c3ccccc3)cc2)cc1 (stereo not given in full),7,-42,14*,1,0
CCCCC(=O)NC(=S)Nc1cccc(NC(=O)c2ccco2)c1,-2,-18,-3,0,x
CCC(=O)Nc1ccccc1Sc1ncnc2scc(-c3ccccc3)c12,3,-33,1,62*,-83
O=C(Nc1cc(Cl)ccc1N1CCCCC1)c1cccs1,4,-48,1,-10,-34
Cc1nn2c(nc1=O)SCC(c1ccccc1)=N2,1,-76,0,-11,82*
COc1cc(/C=C2\SC(=S)N(CCC(=O)Nc3ccccc3)C2=O)cc(OC)c1OC,5,x,-7,x,x
C#CCn1c(=NC(=O)c2cc(Cl)sc2Cl)sc2cc(S(N)(=O)=O)ccc21,2,-19,0,0,-44
O=C(CCSc1nnc(-c2ccncc2)o1)Nc1cccc(Cl)c1,4,x,3,x,x
O=[N+]([O-])c1ccc(Nc2nc(N/N=C\c3ccc4c(c3)OCO4)nc(N3CCCCC3)n2)cc1,11*,-15,-4,13,21
O=C(Nc1ccccc1C(=O)N1CCCC1)c1ccccc1,1,-31,-2,x,-54
CCS(=O)(=O)CCn1c([N+](=O)[O-])cnc1C,2,-31,14*,7,-14
CCN(CC)c1ccc(C(=O)OCC(=O)N(C(C)C)C(C)C)cc1,-1,x,8,x,x
SMILES,RAM inhibit,Yeast growth inh,Efa HMGR inh,Yeast lifespan up,Insulin prom inh
CCCCCCCCn1c(=O)c(C(=O)OCC)c(O)c2ccccc21,0,16,-6,39*,8
COc1cccc(NC(=O)NCc2ccccc2F)c1,0,x,-2,x,32
CC(C)(C)c1ccc(OCC(=O)N/N=C/c2ccc(N3CCOCC3)cc2)cc1,-1,-40,-1,4,-29
CC(=O)c1ccc(NC(=S)NN2C(C)CCCC2C)cc1 (stereo not given),3,x,-5,x,x
CCc1ccc2c(c1)c(N=NC1=NC(=O)CS1)c(O)n2C,5,-31,-7,-21,79*
CC1=C(C(=O)OCc2ccccc2)C(c2ccc3ccccc3c2)NC(=O)N1CCCCCC(=O)O (stereo not given),7,-33,-8,26,30
Cc1ccc(NC(=O)c2ccc(NCc3ccco3)c([N+](=O)[O-])c2)cc1Cl,6,-19,0,-1,x
NC1=NC(=O)C2(COC(c3cccnc3)OC2)S1 (stereo not given),1,x,0,x,-82
COc1ccccc1NS(=O)(=O)c1ccc(Cl)c(NC(=O)C(C)N2C(=O)c3ccccc3C2=O)c1 (stereo not given),7,-17,-7,-2,48
O=S(=O)(Nc1nc2ccccc2nc1Cl)c1ccc2ccccc2c1,6,-31,2,41*,33
CCN=C1S/C(=C\c2ccc(O)c(OCC)c2)C(=O)N1CC,2,-62,-2,-1,25
CSc1ccc(/C=C(\C#N)C(=O)Nc2cccc(C)c2)cc1,1,-2,-9,-4,x
COc1ccc(-c2nnc3sc(C(C)N4C(=O)c5ccccc5C4=O)nn23)cc1 (stereo not given),1,-23,4,30*,x
CC1=C(C(=O)Nc2ccccc2C)C(c2ccc(C)o2)n2c(s/c(=C/c3ccccc3)c2=O)=N1 (stereo not given),4,-36,2,-3,77*
CC(Sc1nc2ccccc2[nH]1)C(=O)Nc1ccccc1F (stereo not given),1,x,2,x,-8
COc1cccc(-c2noc(-c3ccc(Cl)nc3)n2)c1,1,x,-2,x,-47
Cc1cc(C(=O)N/N=C/c2ccc(O)c([N+](=O)[O-])c2)n[nH]1,0,-16,-4,-2,x
Cc1noc(NS(=O)(=O)c2ccc(N/C=C/C(=O)c3ccc(F)cc3)cc2)c1C,11*,x,-3,x,21
O=c1c(C(c2ccccc2)c2c(O)sc3ccccc3c2=O)c(O)sc2ccccc12,x,-9,-1,26*,80*
O=C(O/N=C\c1ccc(N2CCCCC2)c([N+](=O)[O-])c1)c1c(F)cccc1F,6,-37,-4,-6,11
COc1ccc(/C=C2\SC(=S)N(CC(=O)NCCO)C2=O)cc1,0,x,-3,x,x
CCCCC(=O)Nc1ccc(NC(=O)c2ccc([N+](=O)[O-])cc2)cc1OC,9.1*,-37,-2,5,0
CCS(=O)(=O)C1=NN2C(=N)/C(=C\c3ccc(SCc4ccco4)o3)C(=O)N=C2S1,11*,x,-4,x,11
O=S(=O)(Nn1cnnc1)c1ccc2ccccc2c1,2,x,-6,x,x
O=C(O)c1ccc(N(c2ccccc2)c2ccccc2)cc1,2,44*,-3,x,-500
SMILES,RAM inhibit,Yeast growth inh,Efa HMGR inh,Yeast lifespan up,Insulin prom inh
Cc1cc(OCC(=O)O/N=C(\N)c2ccccc2)ccc1Br,4,-16,-3,-4,-25
CCN(c1ccccc1)S(=O)(=O)c1ccc(F)cc1,0,-14,-3,-12,14
CCOc1cc(C)c(C(C)C)cc1S(=O)(=O)NCc1ccccn1,3,-45,-5,59*,38
Clc1ccccc1Nc1nc(-c2cccnc2)cs1,2,x,-1,x,-358
COc1ccc(/C=C/C=C2\NC(=S)NC2=O)cc1,10*,x,-6,x,x
Cc1csc(SCC(=O)NC(=O)NC2CCCC2)n1,2,x,1,x,x
CC1CN(CC(=O)Nc2ccccc2Sc2ccccc2)CC(C)O1 (stereo not given),0,4,-9,27*,35
CCCOc1ccc(-c2nc(C#N)c(N3CCc4ccccc4C3)o2)cc1,11*,-35,0,-7,31

# Assay outcomes deposited in PubChem by several laboratories.
